Laboratory results taken from ChEMBL document CHEMBL2390856, “Carbon-11 N-methyl alkylation of L-368,899 and in vivo PET imaging investigations for neural oxytocin receptors” (Bioorg Med Chem Lett, 2013).
Each block holds one compound with its values, some of them ahead of it.

How the values were obtained:
[1] = Oral bioavailability in rat; assay type: ADME, organism-based; settings: in vivo
[2] = Oral bioavailability in dog; assay type: ADME, organism-based, Canis lupus familiaris; settings: in vivo
[3] = target: Vasopressin V2 receptor (Rattus norvegicus, UniProt Q00788); assay: Inhibition of rat kidney V2 receptor
[4] = target: Vasopressin V1a receptor (Rattus norvegicus, UniProt P30560); assay: Inhibition of rat liver V1a receptor
[5] = target: T1, Oxytocin receptor (Rattus norvegicus, UniProt P70536); assay: Inhibition of rat uterus OT receptor
T1 sequence (P70536 whole entry): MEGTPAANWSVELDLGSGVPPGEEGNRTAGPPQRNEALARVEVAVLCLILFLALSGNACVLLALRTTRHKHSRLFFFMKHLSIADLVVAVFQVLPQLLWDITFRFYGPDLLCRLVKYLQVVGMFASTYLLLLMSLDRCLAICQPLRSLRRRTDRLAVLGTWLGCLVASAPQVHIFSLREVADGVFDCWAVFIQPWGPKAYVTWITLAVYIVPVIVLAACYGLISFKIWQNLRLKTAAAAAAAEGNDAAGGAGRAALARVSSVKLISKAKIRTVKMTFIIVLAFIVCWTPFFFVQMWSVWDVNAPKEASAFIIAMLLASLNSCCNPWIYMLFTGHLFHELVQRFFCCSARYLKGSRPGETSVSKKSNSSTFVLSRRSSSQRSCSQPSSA

[6] = target: Vasopressin V1a receptor (Homo sapiens, UniProt P37288); assay: Binding affinity to human liver V1A receptor
[7] = target: T2, Vasopressin V1b receptor (Homo sapiens, UniProt P47901); assay: Binding affinity to V1B receptor (unknown origin)
T2 sequence (P47901 whole entry): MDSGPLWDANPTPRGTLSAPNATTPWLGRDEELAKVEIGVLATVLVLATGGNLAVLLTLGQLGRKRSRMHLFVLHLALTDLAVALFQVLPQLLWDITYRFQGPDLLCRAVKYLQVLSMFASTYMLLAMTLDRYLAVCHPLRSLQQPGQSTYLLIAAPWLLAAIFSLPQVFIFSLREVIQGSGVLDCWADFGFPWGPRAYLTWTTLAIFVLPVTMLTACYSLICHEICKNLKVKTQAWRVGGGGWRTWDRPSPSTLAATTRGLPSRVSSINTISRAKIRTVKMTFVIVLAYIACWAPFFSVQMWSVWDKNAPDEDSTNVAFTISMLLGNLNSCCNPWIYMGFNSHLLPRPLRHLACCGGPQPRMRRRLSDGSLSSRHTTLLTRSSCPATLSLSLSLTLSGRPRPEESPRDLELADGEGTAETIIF
Outline: (§1)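 Ki values in nM from human receptor binding assays run by the NIMH Psychoactive Drug Screening Program.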

[8] = target: Vasopressin V2 receptor (Homo sapiens, UniProt P30518); assay: Binding affinity to human V2 receptor; outline: as §1
[9] = target: T3, Oxytocin receptor (Homo sapiens, UniProt P30559); assay: Binding affinity to human OT receptor; outline: as §1
T3 sequence (P30559 whole entry): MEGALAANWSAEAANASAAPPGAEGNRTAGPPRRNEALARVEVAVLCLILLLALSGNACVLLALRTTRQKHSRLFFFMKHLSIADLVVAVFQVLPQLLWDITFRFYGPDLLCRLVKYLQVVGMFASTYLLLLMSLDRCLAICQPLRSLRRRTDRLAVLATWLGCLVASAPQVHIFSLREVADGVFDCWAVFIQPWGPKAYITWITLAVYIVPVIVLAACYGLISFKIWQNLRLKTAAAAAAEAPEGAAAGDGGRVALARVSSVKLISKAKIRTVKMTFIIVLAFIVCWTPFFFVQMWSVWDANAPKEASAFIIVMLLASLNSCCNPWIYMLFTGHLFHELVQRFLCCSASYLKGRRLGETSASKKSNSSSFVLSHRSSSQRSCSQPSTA

[10] = system: Muscle tissue; assay: Drug uptake in Sprague-Dawley rat muscle at 500 uCi by PET imaging analysis in presence of ornithine vasotocin; assay type: ADME, tissue-based; settings: in vivo
Outline: (§2)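 Estradiol benzoate-primed Sprague-Dawley rats (10–12 μg sc in sesame oil, daily for 3 days). The peptide OT antagonist ornithine vasotocin (5 mg/kg) was injected 10 min before the radiotracer to block peripheral receptors. 500 μCi of tracer was injected 30 s into a 45 min emission scan.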

[11] = system: Brain; assay: Drug uptake in cynomolgus monkey brain at 8.3 mCi, iv after 2 hrs by PET imaging analysis; assay type: ADME, organism-based, Macaca fascicularis; settings: in vivo
Outline: (§3)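 One male cynomolgus monkey (8.91 kg) given an 8.3 mCi iv bolus of radiotracer. PET scan for 2 h from injection, with images summed. Time-activity curves were derived for choroid plexus, muscle and whole brain.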

[12] = Drug uptake in cynomolgus monkey muscle at 8.3 mCi, iv after 2 hrs by PET imaging analysis; assay type: ADME, organism-based, Macaca fascicularis, Muscle tissue; settings: in vivo; outline: as §3
[13] = Drug uptake in cynomolgus monkey choroid plexus at 8.3 mCi, iv after 2 hrs by PET imaging analysis; assay type: ADME, organism-based, Macaca fascicularis; settings: in vivo; outline: as §3
[14] = Drug uptake in Sprague-Dawley rat amygdala at 500 uCi after 10 mins by PET imaging analysis; assay type: ADME, tissue-based; settings: in vivo
[15] = system: Hypothalamus; assay: Drug uptake in Sprague-Dawley rat hypothalamus at 500 uCi after 10 mins by PET imaging analysis; assay type: ADME, tissue-based; settings: in vivo
[16] = system: Brain; assay: Drug uptake in Sprague-Dawley rat brain at 500 uCi after 10 mins by PET imaging analysis; assay type: ADME, tissue-based; settings: in vivo
[17] = Drug uptake in Sprague-Dawley rat dorsal caudate nucleus at 500 uCi after 10 mins by PET imaging analysis; assay type: ADME, tissue-based; settings: in vivo
[18] = Drug uptake in Sprague-Dawley rat pituitary gland at 500 uCi by PET imaging analysis in presence of ornithine vasotocin; assay type: ADME; settings: in vivo; outline: as §2
[19] = Drug uptake in Sprague-Dawley rat pituitary gland at 500 uCi by PET imaging analysis; assay type: ADME, tissue-based; settings: in vivo
[20] = Lipophilicity, log P of the compound at pH 7.4; assay type: physicochemical; settings: buffer
[21] = system: Brain; assay: Drug uptake in Sprague-Dawley rat brain at 500 uCi by PET imaging analysis; assay type: ADME, tissue-based; settings: in vivo

Chain of Vasopressin V2 receptor (Rattus norvegicus, UniProt Q00788) (Q00788 whole entry): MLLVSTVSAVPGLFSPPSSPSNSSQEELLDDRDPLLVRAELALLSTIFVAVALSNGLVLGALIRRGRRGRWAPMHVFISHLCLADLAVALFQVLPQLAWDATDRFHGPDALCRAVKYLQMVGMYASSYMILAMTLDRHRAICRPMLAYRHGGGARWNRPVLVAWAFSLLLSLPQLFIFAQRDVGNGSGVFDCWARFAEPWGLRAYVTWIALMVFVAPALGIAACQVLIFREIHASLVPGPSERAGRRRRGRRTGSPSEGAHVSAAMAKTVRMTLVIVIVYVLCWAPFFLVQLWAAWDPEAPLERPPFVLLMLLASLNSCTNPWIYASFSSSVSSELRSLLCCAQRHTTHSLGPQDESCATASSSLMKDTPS
Chain of Vasopressin V1a receptor (Rattus norvegicus, UniProt P30560) (P30560 whole entry): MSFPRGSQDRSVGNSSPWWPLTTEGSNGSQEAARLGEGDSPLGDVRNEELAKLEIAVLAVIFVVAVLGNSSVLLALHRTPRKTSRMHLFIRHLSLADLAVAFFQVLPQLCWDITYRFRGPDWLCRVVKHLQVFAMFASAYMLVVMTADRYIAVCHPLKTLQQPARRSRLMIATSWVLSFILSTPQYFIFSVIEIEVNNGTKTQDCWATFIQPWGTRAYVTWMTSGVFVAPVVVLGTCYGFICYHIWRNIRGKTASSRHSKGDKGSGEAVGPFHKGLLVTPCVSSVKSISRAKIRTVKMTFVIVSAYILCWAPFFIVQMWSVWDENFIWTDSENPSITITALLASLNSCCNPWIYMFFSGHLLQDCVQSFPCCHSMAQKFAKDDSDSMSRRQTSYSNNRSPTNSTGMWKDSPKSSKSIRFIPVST
Chain of Vasopressin V2 receptor (Homo sapiens, UniProt P30518) (P30518 whole entry): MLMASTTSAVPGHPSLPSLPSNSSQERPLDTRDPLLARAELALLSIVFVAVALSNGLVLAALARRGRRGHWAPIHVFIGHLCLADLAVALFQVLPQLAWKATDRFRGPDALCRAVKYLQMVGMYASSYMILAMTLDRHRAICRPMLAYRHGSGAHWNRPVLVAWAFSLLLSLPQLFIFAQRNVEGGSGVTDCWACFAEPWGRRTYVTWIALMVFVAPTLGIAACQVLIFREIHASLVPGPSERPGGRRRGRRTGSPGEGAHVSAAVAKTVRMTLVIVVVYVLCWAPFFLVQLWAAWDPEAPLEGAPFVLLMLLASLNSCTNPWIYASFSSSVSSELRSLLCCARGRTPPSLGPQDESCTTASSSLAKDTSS
Chain of Vasopressin V1a receptor (Homo sapiens, UniProt P37288) (P37288 whole entry): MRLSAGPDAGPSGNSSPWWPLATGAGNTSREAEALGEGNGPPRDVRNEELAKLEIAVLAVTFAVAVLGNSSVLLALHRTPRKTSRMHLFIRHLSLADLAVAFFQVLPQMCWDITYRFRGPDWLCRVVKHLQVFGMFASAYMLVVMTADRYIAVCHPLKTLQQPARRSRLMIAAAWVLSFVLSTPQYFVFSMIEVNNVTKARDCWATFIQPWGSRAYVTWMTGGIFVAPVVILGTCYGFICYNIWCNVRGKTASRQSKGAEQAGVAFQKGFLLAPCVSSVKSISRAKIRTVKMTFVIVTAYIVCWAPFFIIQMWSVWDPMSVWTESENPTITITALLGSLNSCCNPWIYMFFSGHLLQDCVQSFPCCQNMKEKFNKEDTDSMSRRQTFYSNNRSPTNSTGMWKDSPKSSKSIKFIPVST

bioavailability [1]: 17% | bioavailability [2]: 17% | IC50 [3]: 570 nM | IC50 [4]: 370 nM | IC50 [5]: 8.9 nM
Structure (SMILES): Cc1ccccc1N1CCN(S(=O)(=O)C[C@]23CC[C@H](C[C@@H]2NC(=O)[C@@H](N)CCS(C)(=O)=O)C3(C)C)CC1

Ki [6]: 620 nM | Ki [7]: 1300 nM | Ki [8]: 181 nM | Ki [9]: 5.2 nM | IC50 [3]: 350 nM | IC50 [4]: 320 nM | IC50 [5]: 9.2 nM
Structure (SMILES): CN[C@@H](CCS(C)(=O)=O)C(=O)N[C@H]1C[C@H]2CC[C@]1(CS(=O)(=O)N1CCN(c3ccccc3C)CC1)C2(C)C

Drug uptake [10]: Active | Drug uptake [11]: Not Active | Drug uptake [12]: Active | Drug uptake [13]: Active | Drug uptake [14]: Active | Drug uptake [15]: Active | Drug uptake [16]: Active | Drug uptake [17]: Active | Drug uptake [18]: Active | Drug uptake [19]: Active | logD [20]: 2.62 | Drug uptake [21]: Active
Structure (SMILES): Cc1ccccc1N1CCN(S(=O)(=O)C[C@]23CC[C@H](C[C@@H]2NC(=O)[C@H](CCS(C)(=O)=O)N[11CH3])C3(C)C)CC1
